# High-throughput results (PubChem)
# KCNK3 block – human KCNK3 channel inhibition, primary screen; O14649; CHO-KCNK3 thallium flux, FluxOR fluorescence; stronger effect = lower value; B-score at 10 µM; 340,000 tested, 0.84% active; AID 602410;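 active means B-score under library mean minus 4 SD, starting fluorescence ratio at most library mean plus 5 SD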;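 further: more negative B-score means stronger inhibition of thallium flux through KCNK3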
# KCNQ1 act – potentiators or activators of human KCNQ1 potassium channel | P51787 | B-score at 10 µM | 310,000 tested, 0.35% active | CHO-K1 KCNQ1, thallium flux FluxOR fluorescence; stronger effect = higher value;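 active means fluorescence ratio B-score, a plate-corrected score, at least three library SD, with initial intensity B-score within 5 SD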
#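 assay system = KCNQ1-transfected CHO-K1 cells | medium = assay buffer with matched DMSO | probe or stimulus = depolarizing K+/Tl+ stimulus, K2SO4 and Tl2SO4 each 12.5 mM in 5x stock | dosing = single dose | incubation = dye 90 min, compound 20 min, room temperature | detection = kinetic FluxOR fluorescence, 10 s baseline plus 110 s post-stimulus | evaluation = ratio B score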
# KCNK9 block – inhibitors of human KCNK9 two-pore domain potassium channel | HEK293 KCNK9, FluxOR thallium flux fluorescence; stronger effect = lower value | Q9NPC2 | B-score at 10 µM | 310,000 tested, 1.2% active;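 active means ratio B-score over 3 SD below the library mean, with starting fluorescence within 5 SD of its mean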;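 further: negative B-score means less thallium flux so channel inhibition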
# Kir21 block – Kir2.1 (mouse) channel inhibition; B-score at 10 µM; HEK293-Kir2.1, FluxOR thallium flux fluorescence; stronger effect = lower value; P35561; AID 1672; 310,000 tested, 0.85% active;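 active means fluorescence ratio B-score at or below minus 3 SD of library scores, with starting-brightness B-score within 2 SD, cut at about -4.2 in these data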;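 further: channel flux triggered by added potassium and thallium sulfate stimulus; B-score of peak minus minimum fluorescence over baseline after thallium stimulus; more negative B-score means stronger Kir2.1 block with less thallium influx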
# Target sequence (P35561 whole entry, looked up): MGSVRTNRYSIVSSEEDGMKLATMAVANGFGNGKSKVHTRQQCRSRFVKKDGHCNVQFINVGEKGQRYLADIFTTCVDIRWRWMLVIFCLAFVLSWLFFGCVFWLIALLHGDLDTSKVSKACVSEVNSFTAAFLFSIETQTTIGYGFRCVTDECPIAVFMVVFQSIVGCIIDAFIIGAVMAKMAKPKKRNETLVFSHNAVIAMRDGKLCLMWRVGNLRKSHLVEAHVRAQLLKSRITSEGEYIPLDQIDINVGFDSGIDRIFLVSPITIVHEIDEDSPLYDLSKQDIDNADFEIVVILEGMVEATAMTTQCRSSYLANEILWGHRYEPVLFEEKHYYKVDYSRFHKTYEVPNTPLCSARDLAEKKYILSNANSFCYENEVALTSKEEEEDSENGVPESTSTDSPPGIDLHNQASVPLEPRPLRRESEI
# KCNQ1 block – human KCNQ1 channel inhibition; AID 2642; P51787; CHO-K1 KCNQ1, FluxOR thallium flux fluorescence; stronger effect = higher value; B-score at 10 µM; 310,000 tested, 1.3% active;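 active means compounds whose thallium flux B-score, printed positive for inhibition, exceeds three library SD while starting fluorescence stays within three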;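 further: channel opened by potassium depolarization with thallium stimulus after 20 min compound exposure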
# hERG protect – hERG (human) protection from proarrhythmic block; Q12809; CHO-hERG, FluxOR thallium flux, dofetilide IC70 present; activation (rescue from dofetilide block), less the hit threshold, % at 10 µM; 310,000 tested, 0.51% active; AID 1511;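 active means activation above the mean of controls blocked by dofetilide plus 5 SD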;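 further: thallium influx through hERG after potassium depolarization seen as dye fluorescence rise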
# KCNK3 confirm – confirmation of human KCNK3 two-pore domain potassium channel inhibitors | shares compounds with KCNK3 block | CHO-KCNK3 thallium flux, FluxOR fluorescence; 0% buffer, 100% carvedilol maximal block | ratio percent of control, % at 10 µM | 2,400 tested, 99% active | AID 651638;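 active means ratio percent of control, averaged over triplicates, above buffer control mean plus 5 SD, cut at about 64% in these data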;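 further: ratio is the fluorescence rise from min to max over baseline after thallium stimulus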
# KCNK3 noninduced – counter-screen for KCNK3 inhibitors: effect in non-induced cells. shares compounds with KCNK3 block. non-induced KCNK3 parental cells, FluxOR thallium flux; stronger effect = lower value. thallium flux ratio (lower = more inhibition) at 10 µM. 2,400 tested, 40% active. AID 651747;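 active means thallium flux ratio, averaged over three wells, more than 5 SD below the buffer control mean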;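 further: host cells are CHO cells without KCNK3 induction; ratio is peak minus trough fluorescence over baseline then normalized to buffer controls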
# * hit, by the source's call; i = inactive; / = not tested or not shown. Shown are actives, neighbours in structure and some others; about 3.8% of the full set was active somewhere.
SMILES,KCNK3 block,KCNQ1 act,KCNK9 block,Kir21 block,KCNQ1 block,hERG protect,KCNK3 confirm,KCNK3 noninduced
CC(=O)OC[C@H]1O[C@@H](Oc2cc3ccc(=O)oc3cc2OC(C)=O)[C@H](OC(C)=O)[C@@H](OC(C)=O)[C@@H]1OC(C)=O,i,/,/,/,/,/,/,/
N#CCC(CNc1ncc(C(F)(F)F)cc1Cl)OC(=O)c1ccc(Cl)cc1Cl (centres undefined),-9.53*,i,i,-0.41,i,-11.8,102.0*,0.159*
CCOC(=O)c1[nH]ncc1CN1CCCC(C(=O)c2cccc(OC(C)C)c2)C1 (centres undefined),i,i,i,-1.01,i,-14.1,/,/
CCC(C)NS(=O)(=O)c1ccc(S(=O)(=O)N2CCCC3(CCCCC3)C2)cc1 (centres undefined),-9*,i,i,-2.39,i,-9.9,117.7*,0.144*
CCC(c1nnnn1Cc1ccccc1)N1CCN(C(=O)c2ccco2)CC1 (centres undefined),-11.9*,i,i,1.85,i,-8.7,72.0*,i
COC(=O)Cc1c[nH]c2cccc(OCC(O)CN(Cc3ccccc3)C(C)C)c12 (centres undefined),-8.85*,i,-7.95*,-1.19,i,-16.2,99.7*,i
O=C(N/N=C/c1cccnc1)c1cc(-c2ccc(Br)cc2)nc2ccccc12,i,i,i,-2.2,i,-12.0,/,/
N#Cc1cccc(CN2CCCN(Cc3ccc(F)cc3)S2(=O)=O)c1,-9.17*,i,i,-0.69,i,-3.6,94.0*,0.149*
Cc1nc(NCCc2ccc(F)cc2)c2nnn(Cc3ccccc3)c2n1,i,i,i,0.3,i,-1.6,/,/
COc1ccc(C(=O)C2CCCN(S(=O)(=O)c3ccc(C(C)=O)cc3)C2)c(C)c1 (centres undefined),-10.1*,i,i,0.19,i,-7.9,119.7*,0.153*
CN(C)c1cc(N/N=C\c2ccccc2)nc(N(C)C)n1,i,i,i,-0.27,i,-17.3,/,/
CCCN1Cc2cccc(C(=O)NCCc3cccc(C)c3)c2C1=O,-9.73*,i,i,0.02,i,-9.9,110.0*,0.151*
Nc1cc(S(=O)(=O)N2CCCCC2)ccc1Oc1ccc(Cl)cc1,-9.05*,i,i,1.06,i,-23.2,112.3*,i
NC(=O)c1cc(S(=O)(=O)N2CCc3ccccc3C2)cs1,i,i,i,1.26,i,-2.4,/,/
CC[n+]1c(/C=C(\C)SC)sc2ccccc21,i,i,i,1.82,i,-1.4,/,/
COc1cccc(Oc2ccc(C(F)(F)F)cc2NC(=O)CCc2nc3ccccc3c(=O)[nH]2)c1,i,i,-7*,0.92,i,-14.9,96.7*,i
CC1c2cc3c(cc2CCN1C(=O)c1ccc(Br)cc1)OCCCO3 (centres undefined),i,i,i,2.24,i,-16.7,/,/
O=C(OCCNc1nc(-c2ccccc2)nc2ccccc12)c1ccncc1,i,i,-7.29*,-0.82,i,-7.8,123.7*,0.159*
C(#Cc1ccccc1)CN1CCCCC1,i,i,i,0.46,i,-5.7,/,/
COCCCN(C(=S)Nc1cc(Cl)cc(Cl)c1)C(C)c1ccncc1 (centres undefined),i,i,i,-1.19,i,-8.1,/,/
CCOc1ccc(/C=C/C(=O)c2cc(Br)ccc(=O)c2O)cc1,i,/,/,/,/,/,/,/
O=C(COn1nnc2ccc(S(=O)(=O)N3CCOCC3)cc21)Nc1c(F)c(F)c(F)c(F)c1F,-8.81*,i,-7.44*,-1.25,i,-11.1,87.0*,i
C=CCN1C(=O)C(CC(=O)NCC)SC1=Nc1ccccc1CC (centres undefined),i,i,i,-0.52,i,-2.6,/,/
Cc1ccc(OCC(=O)NNC(=O)c2ccccc2OCc2c(C)noc2C)cc1,-8.72*,i,i,0.02,i,-12.5,94.3*,i
CCC(c1nnnn1Cc1ccco1)N(CCc1ccccc1)Cc1cc2cc(C)ccc2[nH]c1=O (centres undefined),i,i,i,-3.08,i,-6.8,/,/
SMILES,KCNK3 block,KCNQ1 act,KCNK9 block,Kir21 block,KCNQ1 block,hERG protect,KCNK3 confirm,KCNK3 noninduced
CSc1ccc(C2Nc3cccc4cccc(c34)N2)cc1,-8.84*,i,i,-1.17,6*,-11.1,111.7*,i
CC(=O)c1cccc(NC(=O)CN2CCc3cc4c(cc3C2)OCCCO4)c1,i,i,i,-0.11,i,-12.8,/,/
O=C(Nc1cccc(-c2nn[nH]n2)c1)c1csc2c1CCCC2,i,i,i,-0.41,i,-15.2,/,/
Cc1cc(C(=O)Nc2cccc3ccccc23)co1,i,i,i,0.7,i,-10.0,/,/
CN(CC(=O)Nc1ccccc1Br)CC(=O)Nc1ccccc1-c1ccccc1,i,/,/,/,/,/,/,/
COC(=O)CSc1nnc2n(C3CCCCC3)c(=O)c3c4c(sc3n12)CCCC4,-9.52*,i,i,-0.51,i,-10.5,96.0*,0.153*
Cc1cc(C)c(S(=O)(=O)NCc2ccc3c(c2)OCO3)c(C)c1,i,i,i,-1.14,i,-6.1,/,/
CC(Oc1ccccc1)C(=O)Nc1cccc(-c2nc3ccccc3[nH]2)c1 (centres undefined),-11.2*,i,-7.36*,-0.33,i,-22.6,100.3*,0.142*
CCC(CO)Oc1cc(NC(=O)c2ccccc2Cl)c2ncn(C(C)C)c2c1 (centres undefined),i,/,/,/,/,/,/,/
COC(=O)C1=C(C)NC(=S)NC1c1ccc(-c2cc(Cl)ccc2Cl)o1 (centres undefined),-8.94*,i,i,-2.92,i,-12.6,106.7*,i
CCN1CCSc2ccc(C(=O)NCc3cc(Br)ccc3OC)cc21,i,i,-7.01*,0.22,i,-11.1,92.0*,i
COc1cc(NC(=O)c2cc(OC)c(OC)c(OC)c2)c2ncccc2c1,i,/,/,/,/,/,/,/
O=[N+]([O-])c1c(NCCCO)cc(Sc2nc3ccccc3s2)c2nonc12,i,i,i,1.05,i,-12.0,/,/
COc1ccc(C2C(C(=O)c3ccco3)=C(O)C(=O)N2Cc2cccnc2)cc1OC (centres undefined),-9.25*,i,i,0.85,i,-0.5,63.7*,i
CCOC(=O)C1=C(CSc2nc(CC)c(C)cc2C#N)OC(N)=C(C#N)C1c1ccccc1 (centres undefined),-9.79*,i,i,0.45,i,-6.5,109.3*,i
CCOC(=O)c1c2c(c(=S)n(-c3ccccc3)c1N)CCC2,-10.1*,i,i,1.31,i,-8.7,123.0*,0.114*
